Experimental data taken from ChEMBL document CHEMBL1153713, “Effect of chirality of small molecule organofluorine inhibitors of amyloid self-assembly on inhibitor potency” (Bioorg Med Chem Lett, 2009).
The source made the active and inactive calls. The rule behind the calls is not given here.

What was measured:
[1] = Inhibition of amyloid beta (1 to 40) fibrillation by atomic force microscopy
How it was run: (§1)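 Aβ1-40 (100 μM in HEPES/NaCl/NaN3, pH 7.4) incubated with inhibitor (DMSO stock, 10:1 inhibitor:peptide) at 37°C with gentle shaking. Aliquots diluted in the same HEPES buffer, 2-5 μL spotted on freshly cleaved mica. Imaged by non-contact AFM over 10 μm2 scans and compared with inhibitor-free control.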

[2] = Inhibition of amyloid beta (1 to 40) after 94 hrs by thioflavin-T assay relative to control
How it was run: (§2)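 Synthetic Aβ1-40 dissolved in 100 mM NaOH (40 mg/ml), diluted to 100 μM final in 10 mM HEPES, 100 mM NaCl, 0.02% NaN3, pH 7.4; inhibitor added from DMSO at inhibitor/Aβ = 10. Incubated at 37°C, 77 rpm shaking, up to 140 h. Aliquots into 5 μM ThT in glycine-NaOH pH 8.5; ex 430/em 484 nm, 0 h background subtracted, normalized to inhibitor-free control.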

[3] = Inhibition of amyloid beta (1 to 40) after 140 hrs by thioflavin-T assay; how it was run: as §2
[4] = Inhibition of amyloid beta (1 to 40) fibrillation by atomic force microscopy relative to control; conditions: concentration not given here; how it was run: as §1

Activity [1]	Activity [2]	Activity [3]	inhibition [4] [%]	Structure (SMILES)
Active	Active	Active	–	CCOC(=O)[C@@](O)(c1c[nH]c2ccc(Br)cc12)C(F)(F)F
Active	Active	Active	60	CCOC(=O)[C@](O)(c1c[nH]c2ccc(Br)cc12)C(F)(F)F
Active	Active	Active	60	CCOC(=O)[C@@](O)(c1c[nH]c2ccc(Cl)cc12)C(F)(F)F

The next lines start with the compound.

Structure (SMILES)	Activity [1]	Activity [2]	Activity [3]	inhibition [4] [%]
CCOC(=O)[C@](O)(c1c[nH]c2ccc(I)cc12)C(F)(F)F	Active	Active	Active	–
CCOC(=O)[C@](O)(c1c[nH]c2ccc(Cl)cc12)C(F)(F)F	Active	Active	Active	60
CCOC(=O)[C@@](O)(c1c[nH]c2ccc(I)cc12)C(F)(F)F	Active	Active	Active	–
